What all share (assay type): functional
Test [1] concerns Aspergillus flavus. Briefly: Antifungal activity against Aspergillus flavus JLC 30784 by broth microdilution method. Summed up: (§1)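 MICs were determined by broth microdilution following NCCLS guidelines (M38-P for filamentous fungi). The panel covered four yeast species and two Aspergillus species, with two strains per species. Itraconazole served as positive control.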
The subject of test [2] is Pichia kudriavzevii. The experiment in a line: Antifungal activity against Candida krusei JLC 30386 by broth microdilution method. Summed up:
as §1
On the technique in general: In broth dilution the organism is exposed to a series of concentrations in liquid medium.

In test [3] the test system is Cryptococcus neoformans. The experiment in a line: Antifungal activity against Cryptococcus neoformans JLC 50122 by broth microdilution method. A digest of the protocol:
as §1

The subject of test [4] is Aspergillus fumigatus. Briefly: Antifungal activity against Aspergillus fumigatus JLC 30506 by broth microdilution method. A digest of the protocol:
as §1

Test [5] concerns Candida albicans. The experiment in a line: Antifungal activity against Candida albicans JLC 31374 by broth microdilution method. A digest of the protocol: as §1
The test system of test [6] is Candida parapsilosis. The experiment in a line: Antifungal activity against Candida parapsilosis JLC 30365 by broth microdilution method. As to conditions: Lodderomyces parapsilosis. Summed up: as §1
Test [7] deals with Candida albicans. Briefly: Antifungal activity against Candida albicans JLC 30364 by broth microdilution method. Summed up:
as §1

Test [8] concerns Pichia kudriavzevii. Briefly: Antifungal activity against Candida krusei JLC 30366 by broth microdilution method. A digest of the protocol: as §1
Test [9] has as its system Candida parapsilosis. Briefly: Antifungal activity against Candida parapsilosis JLC 30275 by broth microdilution method. The note with it: Lodderomyces parapsilosis. A digest of the protocol:
as §1

Test [10] deals with Aspergillus fumigatus. Briefly: Antifungal activity against Aspergillus fumigatus JLC 30883 by broth microdilution method. A digest of the protocol: as §1
Test [11] deals with Aspergillus flavus. The experiment in a line: Antifungal activity against Aspergillus flavus JLC 40437 by broth microdilution method. A digest of the protocol: as §1
The subject of test [12] is Cryptococcus neoformans. Briefly: Antifungal activity against Cryptococcus neoformans JLC 50123 by broth microdilution method. A digest of the protocol: as §1

Structures are written as SMILES. ≈ marks a conversion by molar mass, not a printed value. Bounds are passed on as bounds.

The record followed here is ChEMBL document CHEMBL1806410, “Design and synthesis of pyridine-substituted itraconazole analogues with improved antifungal activities, water solubility and bioavailability” (Bioorg Med Chem Lett, 2011).

In general, MIC refers to the lowest concentration that inhibits growth of the organism. High values mean weaker potency, low ones greater potency. Turning to `O=c1n(-c2ccc(N3CCN(c4ccc(OC[C@H]5CO[C@](Cn6cncn6)(c6ccc(F)cc6F)O5)cc4)CC3)nc2)cnn1CCCO`, the MIC was 0.25 µg/mL (≈ 0.37 µM) in [1]; 0.0625 µg/mL (≈ 0.0925 µM) in test [2]; < 0.0625 µg/mL in test [3]; 1 µg/mL (≈ 1.48 µM) in test [4]; < 0.0625 µg/mL in [5]; 0.0625 µg/mL (≈ 0.0925 µM) in test [6]. In addition, the MIC in test [7] was < 0.0625 µg/mL; in test [8], 0.0625 µg/mL (≈ 0.0925 µM); in test [9], 0.0625 µg/mL (≈ 0.0925 µM); in test [10] it was 1 µg/mL (≈ 1.48 µM); in [11] it was 0.25 µg/mL (≈ 0.37 µM); in test [12] it was < 0.0625 µg/mL.
Consider `CCC(C)n1ncn(-c2ccc(N3CCN(c4ccc(OC[C@H]5CO[C@](Cn6cncn6)(c6ccc(F)cc6F)O5)cc4)CC3)nc2)c1=O` (stereo partly specified), for which the MIC in test [1] was 0.25 µg/mL (≈ 0.371 µM); in test [2] it was 0.125 µg/mL (≈ 0.186 µM); in test [3], 0.5 µg/mL (≈ 0.742 µM); in test [4] it was 0.0625 µg/mL (≈ 0.0928 µM); in [5] it was < 0.0038 µg/mL; in [6], 0.25 µg/mL (≈ 0.371 µM). For the same molecule, the minimum inhibitory concentration (MIC) was < 0.0038 µg/mL in test [7]; 0.125 µg/mL (≈ 0.186 µM) in test [8]; 0.25 µg/mL (≈ 0.371 µM) in test [9]; 0.0625 µg/mL (≈ 0.0928 µM) in [10]; 0.25 µg/mL (≈ 0.371 µM) in [11]; 0.5 µg/mL (≈ 0.742 µM) in test [12].
For the molecule `O=c1n(-c2ccc(N3CCN(c4ccc(OC[C@H]5CO[C@](Cn6cncn6)(c6ccc(F)cc6F)O5)cc4)CC3)nc2)cnn1Cc1ccccc1`, the minimum inhibitory concentration (MIC) in test [1] was 0.25 µg/mL (≈ 0.353 µM); in [2], 0.5 µg/mL (≈ 0.706 µM); in [3], 0.25 µg/mL (≈ 0.353 µM); in test [4], 0.125 µg/mL (≈ 0.177 µM); in test [5], < 0.0038 µg/mL; in test [6], 0.25 µg/mL (≈ 0.353 µM). Further, the MIC in test [7] was < 0.0038 µg/mL; in test [8] it was 0.5 µg/mL (≈ 0.706 µM); in [9] it was 0.25 µg/mL (≈ 0.353 µM); in test [10], 0.125 µg/mL (≈ 0.177 µM); in test [11], 0.25 µg/mL (≈ 0.353 µM); in test [12], 0.25 µg/mL (≈ 0.353 µM).
For the molecule `CC(C)(CO)Cn1ncn(-c2ccc(N3CCN(c4ccc(OC[C@H]5CO[C@](Cn6cncn6)(c6ccc(F)cc6F)O5)cc4)CC3)nc2)c1=O`, the MIC was 0.125 µg/mL (≈ 0.178 µM) in test [1]; 0.25 µg/mL (≈ 0.355 µM) in [2]; 0.125 µg/mL (≈ 0.178 µM) in test [3]; 0.125 µg/mL (≈ 0.178 µM) in [4]; 0.0625 µg/mL (≈ 0.0888 µM) in test [5]; 0.5 µg/mL (≈ 0.71 µM) in test [6]. Besides, the MIC in test [7] is 0.0625 µg/mL (≈ 0.0888 µM); in test [8], 0.25 µg/mL (≈ 0.355 µM); in test [9] it was 0.5 µg/mL (≈ 0.71 µM); in test [10], 0.125 µg/mL (≈ 0.178 µM); in test [11] it was 0.125 µg/mL (≈ 0.178 µM); in test [12] it was 0.125 µg/mL (≈ 0.178 µM).
With `CC(CO)Cn1ncn(-c2ccc(N3CCN(c4ccc(OC[C@H]5CO[C@](Cn6cncn6)(c6ccc(F)cc6F)O5)cc4)CC3)nc2)c1=O` (stereo partly specified), the MIC in test [1] is > 0.5 µg/mL; in [2] it was 0.125 µg/mL (≈ 0.181 µM); in test [3], 0.0625 µg/mL (≈ 0.0906 µM); in test [4], > 32 µg/mL; in test [5] it was 0.0625 µg/mL (≈ 0.0906 µM); in test [6], 2 µg/mL (≈ 2.9 µM). Besides, the MIC in test [7] is 0.0625 µg/mL (≈ 0.0906 µM); in test [8], 0.125 µg/mL (≈ 0.181 µM); in test [10] it was > 32 µg/mL; in [11], > 0.5 µg/mL; in [12], 0.0625 µg/mL (≈ 0.0906 µM).
Regarding `CC(CO)n1ncn(-c2ccc(N3CCN(c4ccc(OC[C@H]5CO[C@](Cn6cncn6)(c6ccc(F)cc6F)O5)cc4)CC3)nc2)c1=O` (stereo partly specified), the minimum inhibitory concentration (MIC) in [1] is 0.25 µg/mL (≈ 0.37 µM); in [2], > 2 µg/mL; in test [3], < 0.0625 µg/mL; in test [4] it was 1 µg/mL (≈ 1.48 µM); in [5], < 0.0625 µg/mL; in [6], < 0.0625 µg/mL. Besides, the minimum inhibitory concentration (MIC) was < 0.0625 µg/mL in [7]; > 2 µg/mL in [8]; < 0.0625 µg/mL in test [9]; 1 µg/mL (≈ 1.48 µM) in test [10]; 0.25 µg/mL (≈ 0.37 µM) in test [11]; < 0.0625 µg/mL in [12].
